Measured values: ChEMBL document CHEMBL4152256, “Structure-activity relationship of new antimalarial 1-aryl-3-susbtituted propanol derivatives: Synthesis, preliminary toxicity profiling, parasite life cycle stage studies, target exploration, and targeted delivery” (Eur J Med Chem, 2018)
pIC50: −log10 of the molar value.

Columns and labels:
[1] = Genotoxicity in Salmonella typhimurium TA1535 harboring pSK1002 assessed as survival at 0.25 mg/ml in absence of Sprague-Dawley rat liver S9 fraction after by SOS/umu assay relative to control; assay type: toxicity, organism-based; settings: salmonella enterica subsp. enterica serovar typhimurium, read-out: Survival
Plasmodium berghei [2] = assay: Antiplasmodial activity against Plasmodium berghei ANKA infected in mouse assessed as mouse survival time at 50 mg/kg/day, po for 4 consecutive days starting from 2 hrs post infection by MSF assay; assay type: functional
In short: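 Swiss male mice (20 ± 2 g) infected i.p. with 10^7 P. berghei ANKA parasitized cells in 0.1 mL 0.9% saline (day 0). Oral dosing began 2 h post-infection and continued daily on days 0–3, five mice per batch. Test drugs were given at 50 mg/kg/day in water:DMSO and chloroquine diphosphate at 3 mg/kg/day; a vehicle control was included. Survival was checked daily, and parasitemia was read on day 4 by modified MSF assay.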

[3] = Genotoxicity in Salmonella typhimurium TA1535 harboring pSK1002 assessed as survival at 0.031 mg/ml in presence of Sprague-Dawley rat liver S9 fraction after by SOS/umu assay relative to control; assay type: toxicity, organism-based; settings: salmonella enterica subsp. enterica serovar typhimurium, read-out: Survival
[4] = Solubility of the compound in DSPC:cholesterol:DSPE-PEG2000-Mal:DOPE-Rho lipid mixture at 250 uM; assay type: physicochemical
In short: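 Compound added at 250 µM drug to the initial liposome lipid mixture (10 mM total lipid); precipitation and UV-visible absorbance above 300 nm assessed after encapsulation, removal of unencapsulated material and extraction with 1% w/v SDS in RPMI-A.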

Plasmodium berghei [5] = assay: Antiplasmodial activity against Plasmodium berghei ANKA infected in mouse assessed as inhibition of parasitemia at 50 mg/kg/day, po for 4 consecutive days starting from 2 hrs post infection by MSF assay relative to control; assay type: functional
In short: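 Swiss male mice (20 ± 2 g) infected ip with 10^7 P. berghei ANKA parasitized cells (day 0). Five per group dosed orally 2 h after infection and daily on days 0–3. Test compounds at 50 mg/kg/day in water:DMSO; chloroquine diphosphate at 3 mg/kg/day; vehicle controls. Parasitemia measured on day 4 by MSF assay; survival checked daily.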

[6] = Genotoxicity in Salmonella typhimurium TA1535 harboring pSK1002 assessed as umu gene induction at 0.5 mg/ml in presence of Sprague-Dawley rat liver S9 fraction after by SOS/umu assay relative to control; assay type: toxicity, organism-based; settings: salmonella enterica subsp. enterica serovar typhimurium, read-out: FC
[7] = Genotoxicity in Salmonella typhimurium TA1535 harboring pSK1002 assessed as survival at 0.016 mg/ml in presence of Sprague-Dawley rat liver S9 fraction after by SOS/umu assay relative to control; assay type: toxicity, organism-based; settings: salmonella enterica subsp. enterica serovar typhimurium, read-out: Survival
[8] = Genotoxicity in Salmonella typhimurium TA1535 harboring pSK1002 assessed as survival at 0.004 mg/ml in presence of Sprague-Dawley rat liver S9 fraction after by SOS/umu assay relative to control; assay type: toxicity, organism-based; settings: salmonella enterica subsp. enterica serovar typhimurium, read-out: Survival
Plasmodium falciparum [9] = assay: Antiplasmodial activity against Plasmodium falciparum D6 after 72 hrs by MSF assay; assay type: functional, organism-based; settings: D6, 72 h
In short: (§1)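 D6 and C235 strains from the Walter Reed Army Institute of Research were tested by the Malaria SYBR Green-I fluorescence assay.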

[10] = Genotoxicity in Salmonella typhimurium TA1535 harboring pSK1002 assessed as survival at 0.25 mg/ml in presence of Sprague-Dawley rat liver S9 fraction after by SOS/umu assay relative to control; assay type: toxicity, organism-based; settings: salmonella enterica subsp. enterica serovar typhimurium, read-out: Survival
[11] = Genotoxicity in Salmonella typhimurium TA1535 harboring pSK1002 assessed as survival at 0.5 mg/ml in absence of Sprague-Dawley rat liver S9 fraction after by SOS/umu assay relative to control; assay type: toxicity, organism-based; settings: salmonella enterica subsp. enterica serovar typhimurium, read-out: Survival
Plasmodium falciparum [12] = assay: Antiplasmodial activity against multidrug-resistant Plasmodium falciparum C235 after 72 hrs by MSF assay; assay type: functional, organism-based; settings: C235, 72 h; in short: as §1
[13] = Genotoxicity in Salmonella typhimurium TA1535 harboring pSK1002 assessed as umu gene induction at 0.008 mg/ml in absence of Sprague-Dawley rat liver S9 fraction after by SOS/umu assay relative to control; assay type: toxicity, organism-based; settings: salmonella enterica subsp. enterica serovar typhimurium, read-out: FC
[14] = Genotoxicity in Salmonella typhimurium TA1535 harboring pSK1002 assessed as survival at 0.5 mg/ml in presence of Sprague-Dawley rat liver S9 fraction after by SOS/umu assay relative to control; assay type: toxicity, organism-based; settings: salmonella enterica subsp. enterica serovar typhimurium, read-out: Survival
[15] = Genotoxicity in Salmonella typhimurium TA1535 harboring pSK1002 assessed as umu gene induction at 0.25 mg/ml in absence of Sprague-Dawley rat liver S9 fraction after by SOS/umu assay relative to control; assay type: toxicity, organism-based; settings: salmonella enterica subsp. enterica serovar typhimurium, read-out: FC
[16] = Selectivity index, ratio of CC50 for human HepG2A16 cells by MTT assay to IC50 for multidrug-resistant Plasmodium falciparum FCR-3; assay type: toxicity; settings: for selectivity ratio: HepG2A16 cells, read-out: Ratio CC50/IC50
In short: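 HepG2-A16 human hepatoma cells were tested by MTT viability assay to give CC50. Blood-stage activity was measured against the multidrug-resistant P. falciparum FCR-3 strain by [3H]-hypoxanthine incorporation to give IC50. SI = CC50 HepG2 / FCR-3 IC50.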

[17] = Genotoxicity in Salmonella typhimurium TA1535 harboring pSK1002 assessed as umu gene induction at 0.25 mg/ml in presence of Sprague-Dawley rat liver S9 fraction after by SOS/umu assay relative to control; assay type: toxicity, organism-based; settings: salmonella enterica subsp. enterica serovar typhimurium, read-out: FC
[18] = Genotoxicity in Salmonella typhimurium TA1535 harboring pSK1002 assessed as umu gene induction at 0.5 mg/ml in absence of Sprague-Dawley rat liver S9 fraction after by SOS/umu assay relative to control; assay type: toxicity, organism-based; settings: salmonella enterica subsp. enterica serovar typhimurium, read-out: FC
[19] = Genotoxicity in Salmonella typhimurium TA1535 harboring pSK1002 assessed as umu gene induction at 0.004 mg/ml in presence of Sprague-Dawley rat liver S9 fraction after by SOS/umu assay relative to control; assay type: toxicity, organism-based; settings: salmonella enterica subsp. enterica serovar typhimurium, read-out: FC
Plasmodium berghei [20] = assay: Antiplasmodial activity against GFP-fused Plasmodium berghei sporozoites infected in human HepG2A16 cells treated simultaneously with infection by fluorescence microscopic analysis; assay type: functional, organism-based
In short: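 HepG2-A16 cells (3 × 10^4/well, collagen-coated) infected with PbGFP sporozoites (5 × 10^3 to 1 × 10^4/well) and treated at the same time. Top concentration 10 µg/mL in DMEM, seven serial dilutions. Medium and compound renewed at 3 h and every 24 h. After 40 h at 37 °C: methanol fixation, anti-Plasmodium Hsp70 immunolabeling, Alexa 594 secondary, DAPI; high-content imaging.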

Row | SMILES | viability at 0.25 mg/ml [1] | MSD (Plasmodium berghei [2]) | viability at 0.031 mg/ml [3] | solubility [4] | fold induction at 0.5 mg/ml [6] | viability at 0.016 mg/ml [7] | viability at 0.004 mg/ml [8] | pIC50 (Plasmodium falciparum [9]) | viability at 0.25 mg/ml [10] | viability at 0.5 mg/ml [11] | pIC50 (Plasmodium falciparum [12]) | fold induction at 0.008 mg/ml [13] | viability at 0.5 mg/ml [14] | fold induction at 0.25 mg/ml [15] | selectivity ratio [16] | fold induction at 0.25 mg/ml [17] | fold induction at 0.5 mg/ml [18] | fold induction at 0.004 mg/ml [19] | also measured
1 | COc1ccccc1C1=CCN(CCC(O)c2ccc(F)cc2)CC1 (stereo not drawn) | 92.3% | 6 days | 81.8% | Insoluble | 1.3 | 78.9% | 82.3% | 5.43 | 73% | 19.4% | 5.43 | 1 | 82.1% | 1.3 | 51 | 1.1 | 2.3 | 1.1 | inhibition in vivo at 50 mg/kg/day (Plasmodium berghei [5]): ≤ 50%
2 | OC(CCN1CCN(c2ccccc2C(F)(F)F)CC1)c1ccc(F)c2ccccc12 (stereo in doubt; 55) | 207% | 8 days | 101% | Insoluble | 0.4 | 73.9% | 108% | 7.00 | 95.4% | 175% | 6.85 | 0.9 | 168% | 0.1 | – | 0.7 | 0.7 | 0.5 | IC50 (Plasmodium berghei [20]): Not Active; Ratio CC50/IC50 [16]: 183
3 | Nc1ccc(N2CCC(NCCC(O)c3ccc(F)c4ccccc34)CC2)c(C(F)(F)F)c1 (stereo not drawn) | 48% | 3 days | 39.1% | – | 0.1 | 32.4% | 116% | – | 118% | 68.2% | – | 1 | 118% | 0.2 | 137 | 0.1 | 0.1 | 1.1 | –
